Screening results deposited in PubChem BioAssay by The Scripps Research Institute Molecular Screening Center.
DDE Tn7 FP inh = inhibitors of Tn7 peptide binding to human fibrin DD(E); inhibition, % at 8.3 µM; FP displacement of FITC-Tn7 peptide from fibrin DD(E); 0% = median of compound wells per plate; 0.13% of 370,000 active;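 active = inhibition above the mean of compounds falling within the control limits plus 3 SD of them, cut at about 14% in these data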;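 also: 0% = plate median of compound wells and 100% = 10 µM Aha-Tn7 peptide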
Target sequence (P02675 whole entry, looked up): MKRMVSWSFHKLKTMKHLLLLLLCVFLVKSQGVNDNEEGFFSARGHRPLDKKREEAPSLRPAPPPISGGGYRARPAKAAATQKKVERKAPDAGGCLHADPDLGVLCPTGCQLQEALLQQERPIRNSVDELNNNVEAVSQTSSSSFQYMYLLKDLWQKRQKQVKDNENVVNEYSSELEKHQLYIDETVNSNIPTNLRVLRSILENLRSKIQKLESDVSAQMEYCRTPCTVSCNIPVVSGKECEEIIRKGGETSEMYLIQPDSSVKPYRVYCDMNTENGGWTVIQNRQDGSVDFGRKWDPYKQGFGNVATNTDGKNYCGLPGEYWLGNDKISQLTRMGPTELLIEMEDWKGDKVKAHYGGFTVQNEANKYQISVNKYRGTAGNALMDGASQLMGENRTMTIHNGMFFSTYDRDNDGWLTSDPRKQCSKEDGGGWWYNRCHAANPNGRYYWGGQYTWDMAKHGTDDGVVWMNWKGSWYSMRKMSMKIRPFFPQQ
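Test system – human fibrin DD(E) · Times – 10 min preincubation, 3 h with tracer, room temperature · Detection – fluorescence polarization of the labelled Tn7 tracer · Measure – percent inhibition normalized to high-control wells · Benchmarks – high control wells with 10 µM unlabelled Aha-Tn7 peptide (full inhibition) · Repeats – singlicate testing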
Tn6 DDE FP = inhibitors of Tn6 peptide binding to human fibrin DD(E). 0.21% of 370,000 active. P02675. inhibition, % at 8.3 µM. AID 720509. Fibrin DD(E) TRITC-Tn6 fluorescence polarization displacement;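 active = inhibition above a per-campaign cutoff: mean of compounds within control limits plus 3 SD, cut at about 15% in these data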;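 also: 0% = median of all compound wells on the plate and 100% = blocking peptide control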
TCR-CD3 inh = blocks the human TCR-CD3 interaction; 0.37% of 360,000 active; TAMRA-labeled TCR probe fluorescence, biochemical; inhibition, % at 9.4 µM; AID 651800;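 also: recombinant mutant TCR 2C K166C tagged with TAMRA read by polarization; 0% = receptor in buffer alone and 100% = receptor with positive control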
HTRA1 inh = blocks human HTRA1 serine peptidase; Q92743; recombinant HTRA1, FP-rhodamine activity-based probe, fluorescence polarization; inhibition, % at 5.96 µM; 0.5% of 340,000 active; AID 504803; in the data active = inhibition above about 36%;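 also: 0% = enzyme with DMSO and 100% = wells lacking enzyme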
mABHD4 FP = inhibits mouse alpha/beta hydrolase domain 4; 0.54% of 370,000 active; purified mABHD4, FP-Rh probe fluorescence polarization; inhibition, % at 8.92 µM;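 active = inhibition exceeding the mean over every tested compound plus 3 SD, cut at about 30% in these data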;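 also: 0% = plate median of compound wells and 100% = S159A mutant with DMSO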
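Assay system: Wild-type mouse ABHD4 protein | Medium: HEPES pH 7.0 buffer, 150 mM NaCl, 0.01% Pluronic F-127 | Incubation: Enzyme–compound pre-incubation 45 min, then probe 60 min, both 25 °C | Technique: Fluorescence polarization with parallel and perpendicular emission, 525/598 nm | Evaluation: % inhibition of FP-Rh probe binding versus controls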
HTRA1 conf = confirmation of human HTRA1 inhibitors. shares compounds with HTRA1 inh. recombinant HTRA1, FP-rhodamine activity-based probe, fluorescence polarization. inhibition, % at 5.96 µM. 66% of 1,600 active. AID 540248;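 active = mean inhibition over three repeats above a set limit taken from the earlier primary screen, cut at about 37% in these data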;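 also: 0% = HTRA1 with DMSO and 100% = wells lacking HTRA1; inhibitors block probe binding so polarization drops and inhibition rises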
BSA probe FL = interferes with TAMRA-BSA probe, flagging TCR-CD3 hits. shares compounds with TCR-CD3 inh. 10% of 1,200 active. TAMRA-labeled BSA probe fluorescence counterscreen. inhibition, % at 9.4 µM; in the data active = inhibition above about 23%;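 also: 0% = buffer low control and 100% = reference high control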
TCR-CD3 conf = TCR-CD3 interaction inhibition, confirmation; shares compounds with TCR-CD3 inh; TAMRA-labeled TCR probe fluorescence binding assay; inhibition, % at 9.4 µM; 48% of 1,200 active
mABHD4 conf = confirmation of mouse ABHD4 inhibitors. inhibition, % at 8.92 µM. AID 720658. 55% of 1,800 active. purified mABHD4, FP-Rh probe fluorescence polarization. shares compounds with mABHD4 FP;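 active = mean inhibition across replicates above the hit cutoff set in the primary screen, cut at about 30% in these data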;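 also: 0% = wild-type ABHD4 with DMSO and 100% = catalytically dead S159A mutant with DMSO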
* hit, by the source's call; · = no result shown; + = active, no number. This is a sample that favours compounds with a hit; in the whole collection about 1.3% have one here. Rule as the data show it, unless noted: active = inhibition above about 19%; inactive = the rest.

SMILES	DDE Tn7 FP inh	Tn6 DDE FP	TCR-CD3 inh	HTRA1 inh	mABHD4 FP	BSA probe FL	TCR-CD3 conf	others
CO[C@H]1/C=C/O[C@@]2(C)Oc3c(C)c(O)c4c(O)c(c(C=NN5CCN(C)CC5)c(O)c4c3C2=O)NC(=O)/C(C)=C\C=C\[C@H](C)[C@H](O)[C@@H](C)[C@@H](O)[C@@H](C)[C@H](OC(C)=O)[C@@H]1C	1.6	4.3	4.3	36.3*	34.6*	·	·	HTRA1 conf=7.2;mABHD4 conf=3.0
CC(C)c1cc2c(c(O)c1O)[C@@]13CCCC(C)(C)C1CC2OC3=O (stereo partly specified)	-0.3	-3.1	-2.9	48.3*	30.9*	·	·	HTRA1 conf=18.5;mABHD4 conf=26.2
Cc1ccc(/C=C2\SC(=S)N(CCCC(=O)NNC(=O)c3ccccc3O)C2=O)cc1	2.0	-0.8	33.3*	37.4*	8.6	-3.5	21.8*	HTRA1 conf=53.2*
Oc1cccc(/C=N/N=C/c2cccc(O)c2O)c1O	-0.9	-15.3	-4.2	36.2*	35.8*	·	·	HTRA1 conf=45.0*;mABHD4 conf=18.6
CCN1CCN(C(=O)c2ccc(CS(=O)(=O)Cc3ccccc3C)o2)CC1	-2.5	7.0	4.3	6.0	3.0	·	·
COc1ccc(S(=O)(=O)Nc2cc(C(C)C)c(O)cc2C)cc1	0.0	-6.6	1.1	-1.6	-3.5	·	·
CC(C)c1ccccc1NC(=O)COC(=O)Cc1cccc(C(F)(F)F)c1	3.2	-2.2	7.3	-10.9	-1.3	·	·
COCCCNc1c2c3c(cccc3[nH]c1=O)C(=O)c1ccccc1-2	5.8	85.8*	172.0*	125.7*	109.0*	+	185.1*	HTRA1 conf=119.7*;mABHD4 conf=177.7*
O=C(O)CSc1cc(NS(=O)(=O)c2ccc(Br)cc2)c2ccccc2c1O	3.2	-7.6	-4.8	45.5*	48.7*	·	·	HTRA1 conf=18.0;mABHD4 conf=49.3*
CCOC(=O)c1c2c(n(Cc3ccccc3)c1C)C(=O)C(=O)c1ccccc1-2	9.6	-4.1	9.9	46.0*	38.5*	·	·	HTRA1 conf=43.0*;mABHD4 conf=53.8*
CCCn1nc([N+](=O)[O-])c(C(C#N)c2nc3ccccc3s2)c(Cl)c1=O (stereo unspecified)	0.0	5.2	-1.5	76.4*	77.9*	·	·	HTRA1 conf=72.2*;mABHD4 conf=98.1*
O=C(c1cnsn1)N1CCC(CO)(Cc2ccc(Cl)cc2)CC1	4.6	4.6	-3.6	-9.6	0.9	·	·
Cc1ccc(C(=O)Nc2nc(-c3ccco3)c(-c3ccco3)s2)o1	0.9	-15.5	30.6*	5.2	36.0*	-1.2	0.3	mABHD4 conf=-12.8
Cc1ccc(N=Cc2cccc(O)c2O)c(C)c1	0.2	1.0	9.5	84.0*	48.9*	·	·	HTRA1 conf=42.8*;mABHD4 conf=29.9*
Cc1cc(N2CCN(C)CC2)nc2ccc(NC(=S)NCCC(C)C)cc12	2.8	-0.1	2.9	5.5	6.1	·	·
Cc1ccc(S(=O)(=O)Nc2cc(Cl)c(O)c3ncccc23)cc1	-9.2	-6.8	-7.3	70.4*	48.5*	·	·	HTRA1 conf=54.5*;mABHD4 conf=56.9*
O=C(CN1CCN(C(=O)c2ccc(-c3nc4ccccc4s3)o2)CC1)Nc1ccccc1Cl	0.6	-1.2	-5.8	2.0	-4.3	·	·
Cc1ccc2c(c1)c1c(n2C)C(C(N)=O)CCC1 (stereo unspecified)	-4.0	5.4	10.4	3.2	5.3	·	·
O=c1cc2c(=O)oc3cc(O)c(O)oc3c2c(O)c1O	-13.3	9.8	25.6*	46.7*	41.5*	-18.7	19.1*	HTRA1 conf=38.2*;mABHD4 conf=34.1*
O=C(O)C1CCCN1S(=O)(=O)c1ccccc1 (stereo unspecified)	-8.4	-1.9	10.7	-1.2	-0.3	·	·
CC(C)N(Cc1ccccc1)C(=O)CN1C(=O)NC(Cc2ccccc2)(c2ccccc2)C1=O (stereo unspecified)	1.2	0.4	7.3	-0.7	0.0	·	·
CCCCCCCCCCCCCCC(O)C[N+](C)(CCO)CCO (stereo unspecified)	1.6	1.4	-0.1	54.4*	44.9*	·	·	HTRA1 conf=54.8*;mABHD4 conf=48.1*
COc1ccc2nc3cc(Cl)ccc3c(Nc3cc(C(C)C)c(O)cc3C)c2c1	7.0	0.3	-9.2	37.8*	39.6*	·	·	HTRA1 conf=28.9;mABHD4 conf=50.6*
c1ccc(CCC2CCCCN2Cc2nc(C3CC3)no2)cc1 (stereo unspecified)	5.2	-1.0	1.2	-3.4	3.1	·	·
